ChEMBL document CHEMBL1154569, “Scalarane and homoscalarane compounds from the nudibranchs Glossodoris sedna and Glossodoris dalli: chemical and biological properties” (J Nat Prod, 2000)
Activity calls are given as the source filed them. The rule behind the calls is not given here.

Experiments:
[1] = Inhibition of cytosolic PLA2
Summary of the method: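 Measured in RBL-2H3 cells stimulated with ionomycin.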

[2] = system: Gambusia affinis; test: Ichthyotoxicity against Gambusia affinis at 0.1 ppm

SMILES | Activity [1] | IC50 [1] [µM] | Activity [2]
CC(=O)O[C@H]1C[C@@H]2[C@@]3(C)CCCC(C)(C)[C@@H]3CC[C@@]2(C)[C@@H]2CC=C(C=O)[C@H](C=O)[C@@]12C [SCALARADIAL] | – | 0.6 | Active
CC(=O)OC[C@]12CCCC(C)(C)[C@@H]1CC[C@]1(C)[C@@H]2C[C@@H](O)[C@]2(C)[C@@H]3C(=CC[C@@H]12)[C@H](C)O[C@H]3O | inactive | – | inactive
C[C@@H]1O[C@@H](O)[C@H]2C1=CC[C@H]1[C@]3(C)CC[C@H]4C(C)(C)CCC[C@]4(C)[C@H]3C[C@@H](O)[C@]21C | inactive | – | inactive
CC(=O)OC[C@]12CCCC(C)(C)[C@@H]1CC[C@]1(C)[C@@H]2C[C@@H](O)[C@]2(C)[C@@H](C=O)C(C(C)=O)=CC[C@@H]12 | – | 18 | –

Second part, led by results:

Activity [1] | IC50 [1] [µM] | SMILES | Activity [2]
inactive | – | CC(=O)O[C@H]1C[C@@H]2[C@@]3(C)CCCC(C)(C)[C@@H]3CC[C@@]2(C)[C@@H]2CC=C3CO[C@@H](O)[C@@H]3[C@@]12C | inactive
inactive | – | CC(=O)O[C@@H]1C[C@@H]2[C@@]3(C)CCCC(C)(C)[C@@H]3CC[C@@]2(C)[C@@H]2CC=C3CO[C@@H](O)[C@@H]3[C@@]12C | inactive
